According to ChEMBL document CHEMBL3091364, “Benzyloxybenzylammonium chlorides: Simple amine salts that display anticonvulsant activity” (Bioorg Med Chem, 2013):

Columns and labels:
[1] = target: Beta-2 adrenergic receptor (Homo sapiens) (UniProt P07550); assay: Inhibition of adrenergic beta-2 receptor (unknown origin) at 10 uM relative to control
[2] = target: Muscarinic acetylcholine receptor M3 (Homo sapiens) (UniProt P20309); assay: Inhibition of muscarinergic M3 receptor (unknown origin) at 10 uM relative to control
[3] = Toxicity in po dosed albino Sprague-Dawley rat assessed as behavioral changes measured at 0.25 to 4 hrs; format: organism-based; conditions: in vivo
Outline: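 Male albino Sprague-Dawley rats given compound intraperitoneally or orally (NINDS ASP); neurological impairment judged from behavioral toxicity effects. Preset screening doses (e.g., 30 mg/kg); for adequately active compounds, TD50 (mg/kg, 95% confidence intervals) derived from dose–effect data at time of peak effect.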

[4] = target: T1, Muscarinic acetylcholine receptor M5 (Homo sapiens) (UniProt P08912); assay: Inhibition of muscarinergic M5 receptor (unknown origin) at 10 uM relative to control
T1 sequence (whole entry): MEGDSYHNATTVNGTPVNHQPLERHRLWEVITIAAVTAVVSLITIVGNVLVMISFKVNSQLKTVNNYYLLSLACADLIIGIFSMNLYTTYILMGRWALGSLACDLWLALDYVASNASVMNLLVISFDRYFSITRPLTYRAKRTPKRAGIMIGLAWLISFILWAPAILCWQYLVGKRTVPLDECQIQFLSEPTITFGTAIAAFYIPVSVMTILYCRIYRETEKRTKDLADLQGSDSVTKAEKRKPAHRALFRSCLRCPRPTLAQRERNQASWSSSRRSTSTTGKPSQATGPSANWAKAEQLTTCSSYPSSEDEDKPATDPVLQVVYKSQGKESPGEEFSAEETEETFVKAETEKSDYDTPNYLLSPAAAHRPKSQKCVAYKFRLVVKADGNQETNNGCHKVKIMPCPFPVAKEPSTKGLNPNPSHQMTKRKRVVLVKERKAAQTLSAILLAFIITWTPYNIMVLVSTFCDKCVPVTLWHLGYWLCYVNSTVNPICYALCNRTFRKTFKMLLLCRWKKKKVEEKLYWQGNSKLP

[5] = target: Histamine H1 receptor (Homo sapiens) (UniProt P35367); assay: Inhibition of histamine H1 receptor (unknown origin) at 10 uM relative to control
[6] = target: T2, Muscarinic acetylcholine receptor M4 (Homo sapiens) (UniProt P08173); assay: Inhibition of muscarinergic M4 receptor (unknown origin) at 10 uM relative to control
T2 sequence (whole entry): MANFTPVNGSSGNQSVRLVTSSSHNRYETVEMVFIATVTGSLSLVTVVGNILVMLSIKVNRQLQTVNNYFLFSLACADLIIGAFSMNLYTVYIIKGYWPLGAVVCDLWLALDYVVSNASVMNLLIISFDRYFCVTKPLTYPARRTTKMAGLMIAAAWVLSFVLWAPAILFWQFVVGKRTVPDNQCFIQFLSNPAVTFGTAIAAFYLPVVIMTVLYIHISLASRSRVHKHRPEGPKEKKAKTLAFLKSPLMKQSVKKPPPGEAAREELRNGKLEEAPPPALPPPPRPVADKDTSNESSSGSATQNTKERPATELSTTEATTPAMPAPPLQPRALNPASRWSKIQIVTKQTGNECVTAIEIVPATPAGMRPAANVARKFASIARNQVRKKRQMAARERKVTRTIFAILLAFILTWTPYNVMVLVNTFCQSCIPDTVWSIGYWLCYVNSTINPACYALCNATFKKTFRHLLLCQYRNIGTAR

[7] = target: T3, Alpha-2C adrenergic receptor (Homo sapiens) (UniProt P18825); assay: Inhibition of adrenergic alpha-2C receptor (unknown origin) at 10 uM relative to control
T3 sequence (whole entry): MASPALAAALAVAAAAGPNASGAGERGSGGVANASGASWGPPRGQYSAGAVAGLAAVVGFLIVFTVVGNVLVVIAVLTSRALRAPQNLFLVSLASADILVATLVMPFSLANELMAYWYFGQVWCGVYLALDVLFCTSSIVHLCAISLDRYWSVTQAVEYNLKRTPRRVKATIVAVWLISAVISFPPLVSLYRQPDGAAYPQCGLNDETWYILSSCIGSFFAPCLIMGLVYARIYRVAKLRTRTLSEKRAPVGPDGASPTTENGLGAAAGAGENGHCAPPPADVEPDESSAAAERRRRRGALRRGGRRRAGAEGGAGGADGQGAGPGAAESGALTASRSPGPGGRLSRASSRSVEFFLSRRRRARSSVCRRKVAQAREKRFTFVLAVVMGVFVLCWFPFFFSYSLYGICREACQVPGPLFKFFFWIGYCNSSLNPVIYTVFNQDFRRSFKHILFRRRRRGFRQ

[8] = target: D(1A) dopamine receptor (Homo sapiens) (UniProt P21728); assay: Inhibition of dopaminergic D1 receptor (unknown origin) at 10 uM relative to control
[9] = target: 5-hydroxytryptamine receptor 2B (Homo sapiens) (UniProt P41595); assay: Inhibition of 5-HT2B receptor (unknown origin) at 10 uM relative to control
[10] = target: Sodium-dependent noradrenaline transporter (Homo sapiens) (UniProt P23975); assay: Inhibition of NET (unknown origin) at 10 uM relative to control
[11] = target: Sodium-dependent serotonin transporter (Homo sapiens) (UniProt P31645); assay: Inhibition of SERT (unknown origin) at 10 uM relative to control
[12] = Toxicity in ip dosed albino CF-1 mouse assessed as neurological impairment measured at 0.25 to 4 hrs by rotorod test; format: organism-based; conditions: in vivo
Outline: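 Male albino Carworth Farms No. 1 mice dosed intraperitoneally under the NINDS Anticonvulsant Screening Program; neurological impairment scored by rotorod test. Qualitative screens used preset doses (e.g., 30, 100 mg/kg); where activity was sufficient, dose–response curves were run at time of peak effect to give TD50 in mg/kg with 95% confidence intervals.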

Rattus norvegicus = assay: Anticonvulsant activity in ip dosed albino Sprague-Dawley rat assessed as protection against maximal electroshock-induced seizures measured at 0.25 to 4 hrs; format: functional
Outline: (§1)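 Screened under the NINDS ASP in male albino Carworth Farms No. 1 mice (ip) or male albino Sprague-Dawley rats (ip or po), using MES, 6 Hz (32 mA) and subcutaneous pentylenetetrazol seizure tests. Initial qualitative tests used preset doses (e.g., 30, 50, 100 mg/kg). ED50 values with 95% confidence intervals came from dose–response data collected at the time of peak effect.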

[13] = target: D(2) dopamine receptor (Homo sapiens) (UniProt P14416); assay: Inhibition of dopaminergic D2 receptor (unknown origin) at 10 uM relative to control
Mus musculus = assay: Anticonvulsant activity in ip dosed albino CF-1 mouse assessed as protection against 6 Hz psychomotor seizure measured at 0.25 to 4 hrs; format: functional; conditions: albino CF-1, ip; outline: as §1

Beta-2 adrenergic receptor (Homo sapiens), sequence (P07550 whole entry, looked up): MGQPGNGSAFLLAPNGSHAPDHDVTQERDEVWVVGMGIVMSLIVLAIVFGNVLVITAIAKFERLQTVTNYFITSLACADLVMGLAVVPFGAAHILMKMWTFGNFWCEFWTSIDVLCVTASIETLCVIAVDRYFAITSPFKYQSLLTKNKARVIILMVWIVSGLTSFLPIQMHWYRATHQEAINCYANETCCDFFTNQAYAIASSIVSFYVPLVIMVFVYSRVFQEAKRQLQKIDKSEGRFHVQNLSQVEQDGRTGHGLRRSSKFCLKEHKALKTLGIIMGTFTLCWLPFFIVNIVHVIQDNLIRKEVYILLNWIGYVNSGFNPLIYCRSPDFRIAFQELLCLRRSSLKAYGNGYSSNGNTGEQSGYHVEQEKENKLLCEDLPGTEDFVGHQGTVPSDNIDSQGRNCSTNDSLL
Histamine H1 receptor (Homo sapiens), sequence (P35367 whole entry): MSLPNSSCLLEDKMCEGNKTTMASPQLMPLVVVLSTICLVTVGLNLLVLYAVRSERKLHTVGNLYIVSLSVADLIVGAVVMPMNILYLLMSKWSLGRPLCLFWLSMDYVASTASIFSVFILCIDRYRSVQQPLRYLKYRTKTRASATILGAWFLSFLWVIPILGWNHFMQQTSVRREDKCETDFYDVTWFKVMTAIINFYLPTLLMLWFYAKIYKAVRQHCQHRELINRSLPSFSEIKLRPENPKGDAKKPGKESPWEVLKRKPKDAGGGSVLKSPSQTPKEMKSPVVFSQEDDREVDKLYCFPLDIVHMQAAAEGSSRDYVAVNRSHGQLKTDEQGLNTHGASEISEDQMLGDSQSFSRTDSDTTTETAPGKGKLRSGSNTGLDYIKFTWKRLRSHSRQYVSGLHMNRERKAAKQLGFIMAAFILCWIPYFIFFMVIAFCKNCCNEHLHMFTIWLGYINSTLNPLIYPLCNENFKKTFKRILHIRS
Sodium-dependent serotonin transporter (Homo sapiens), sequence (P31645 whole entry, looked up): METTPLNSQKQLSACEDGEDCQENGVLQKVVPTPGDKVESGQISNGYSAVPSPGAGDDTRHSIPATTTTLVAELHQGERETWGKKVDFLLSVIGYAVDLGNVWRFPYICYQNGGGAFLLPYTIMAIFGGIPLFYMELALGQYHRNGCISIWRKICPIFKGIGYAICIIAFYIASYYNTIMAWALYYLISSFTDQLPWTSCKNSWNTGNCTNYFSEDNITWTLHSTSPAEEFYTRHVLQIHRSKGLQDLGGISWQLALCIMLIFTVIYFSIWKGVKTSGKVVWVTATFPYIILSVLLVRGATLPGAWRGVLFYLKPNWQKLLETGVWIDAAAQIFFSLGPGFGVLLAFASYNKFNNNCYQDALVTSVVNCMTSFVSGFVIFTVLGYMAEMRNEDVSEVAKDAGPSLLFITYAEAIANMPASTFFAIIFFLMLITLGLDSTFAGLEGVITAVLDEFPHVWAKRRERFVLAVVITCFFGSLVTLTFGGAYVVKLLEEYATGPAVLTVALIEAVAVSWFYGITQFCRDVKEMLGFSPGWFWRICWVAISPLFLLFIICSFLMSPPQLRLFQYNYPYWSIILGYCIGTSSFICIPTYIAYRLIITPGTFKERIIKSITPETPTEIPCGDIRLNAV
Sodium-dependent noradrenaline transporter (Homo sapiens), sequence (P23975 whole entry): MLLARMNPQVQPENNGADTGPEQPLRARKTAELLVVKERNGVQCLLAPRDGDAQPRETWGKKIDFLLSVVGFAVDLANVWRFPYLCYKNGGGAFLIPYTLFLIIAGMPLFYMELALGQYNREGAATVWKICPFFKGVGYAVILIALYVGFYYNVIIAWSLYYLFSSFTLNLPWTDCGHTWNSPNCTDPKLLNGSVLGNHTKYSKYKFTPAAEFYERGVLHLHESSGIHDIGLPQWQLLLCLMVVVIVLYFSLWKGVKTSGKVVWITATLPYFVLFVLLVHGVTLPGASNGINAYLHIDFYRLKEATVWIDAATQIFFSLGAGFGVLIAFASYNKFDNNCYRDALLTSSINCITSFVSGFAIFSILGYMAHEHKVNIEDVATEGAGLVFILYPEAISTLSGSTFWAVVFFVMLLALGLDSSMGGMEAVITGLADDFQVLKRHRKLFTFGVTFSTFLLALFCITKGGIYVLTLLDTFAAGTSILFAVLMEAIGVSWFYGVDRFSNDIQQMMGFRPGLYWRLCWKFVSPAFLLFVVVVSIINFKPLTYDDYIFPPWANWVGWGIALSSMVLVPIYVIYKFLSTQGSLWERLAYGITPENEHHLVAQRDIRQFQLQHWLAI
Muscarinic acetylcholine receptor M3 (Homo sapiens), sequence (P20309 whole entry, looked up): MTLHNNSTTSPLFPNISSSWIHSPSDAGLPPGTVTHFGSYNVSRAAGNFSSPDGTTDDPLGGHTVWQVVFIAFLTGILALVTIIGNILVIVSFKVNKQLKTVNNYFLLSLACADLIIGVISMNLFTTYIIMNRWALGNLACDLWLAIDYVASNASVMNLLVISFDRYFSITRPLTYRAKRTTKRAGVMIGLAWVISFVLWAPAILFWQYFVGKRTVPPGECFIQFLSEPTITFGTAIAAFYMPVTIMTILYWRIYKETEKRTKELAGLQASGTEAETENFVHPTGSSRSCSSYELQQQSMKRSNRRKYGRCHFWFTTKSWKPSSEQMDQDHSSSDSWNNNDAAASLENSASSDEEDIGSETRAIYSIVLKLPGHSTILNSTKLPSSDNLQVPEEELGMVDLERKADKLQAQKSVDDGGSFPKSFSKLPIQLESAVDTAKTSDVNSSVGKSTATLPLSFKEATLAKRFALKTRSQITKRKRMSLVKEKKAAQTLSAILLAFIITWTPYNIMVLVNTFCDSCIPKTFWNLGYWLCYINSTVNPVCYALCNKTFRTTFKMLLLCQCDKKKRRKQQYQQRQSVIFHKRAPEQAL
D(1A) dopamine receptor (Homo sapiens), sequence (P21728 whole entry): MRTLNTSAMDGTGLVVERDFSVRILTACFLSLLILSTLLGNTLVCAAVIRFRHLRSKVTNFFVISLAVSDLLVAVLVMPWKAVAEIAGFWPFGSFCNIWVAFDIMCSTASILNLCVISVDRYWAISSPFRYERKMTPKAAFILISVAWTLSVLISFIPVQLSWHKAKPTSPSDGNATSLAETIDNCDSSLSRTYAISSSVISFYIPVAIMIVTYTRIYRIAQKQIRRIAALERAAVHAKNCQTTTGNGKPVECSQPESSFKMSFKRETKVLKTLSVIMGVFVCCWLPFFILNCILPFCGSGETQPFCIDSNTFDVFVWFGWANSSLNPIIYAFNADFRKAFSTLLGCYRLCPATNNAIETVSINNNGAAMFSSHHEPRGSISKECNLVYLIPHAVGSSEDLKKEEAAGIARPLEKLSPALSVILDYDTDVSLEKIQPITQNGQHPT
5-hydroxytryptamine receptor 2B (Homo sapiens), sequence (P41595 whole entry): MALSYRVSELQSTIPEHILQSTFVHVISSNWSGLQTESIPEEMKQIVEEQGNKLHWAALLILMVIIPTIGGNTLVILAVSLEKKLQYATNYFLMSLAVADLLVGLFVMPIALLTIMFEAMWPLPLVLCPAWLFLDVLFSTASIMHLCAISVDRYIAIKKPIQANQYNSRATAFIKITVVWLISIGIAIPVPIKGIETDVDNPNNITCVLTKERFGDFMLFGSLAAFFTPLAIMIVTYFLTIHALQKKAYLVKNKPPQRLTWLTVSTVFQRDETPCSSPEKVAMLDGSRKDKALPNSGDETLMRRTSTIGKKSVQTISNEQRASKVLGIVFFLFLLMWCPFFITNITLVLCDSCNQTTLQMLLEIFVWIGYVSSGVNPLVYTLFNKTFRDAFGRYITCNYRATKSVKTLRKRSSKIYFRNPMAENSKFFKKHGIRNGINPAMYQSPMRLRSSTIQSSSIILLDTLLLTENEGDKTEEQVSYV
D(2) dopamine receptor (Homo sapiens), sequence (P14416 whole entry): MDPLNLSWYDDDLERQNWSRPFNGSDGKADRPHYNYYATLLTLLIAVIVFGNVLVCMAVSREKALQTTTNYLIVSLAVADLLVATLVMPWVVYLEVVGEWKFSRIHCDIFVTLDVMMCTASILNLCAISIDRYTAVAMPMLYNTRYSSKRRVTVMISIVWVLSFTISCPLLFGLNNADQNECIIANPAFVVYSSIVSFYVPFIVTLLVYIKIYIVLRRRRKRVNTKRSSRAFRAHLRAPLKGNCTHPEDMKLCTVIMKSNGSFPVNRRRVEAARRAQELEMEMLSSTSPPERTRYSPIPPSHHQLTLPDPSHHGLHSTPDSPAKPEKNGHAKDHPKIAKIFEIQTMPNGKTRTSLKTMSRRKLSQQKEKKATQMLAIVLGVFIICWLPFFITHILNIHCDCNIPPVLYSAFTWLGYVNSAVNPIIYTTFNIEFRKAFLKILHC

Compound	inhibition [1] [%]	inhibition [2] [%]	TD50 [3] [mg/kg]	inhibition [4] [%]	inhibition [5] [%]	inhibition [6] [%]	inhibition [7] [%]	inhibition [8] [%]	inhibition [9] [%]	inhibition [10] [%]	inhibition [11] [%]	TD50 [12] [mg/kg]	ED50 (Rattus norvegicus) [mg/kg]	inhibition [13] [%]	ED50 (Mus musculus) [mg/kg]
Cl.NCc1ccc(OCc2cccc(Cl)c2)cc1	-5.7	11.9	> 30	17.7	1.4	0.2	81.1	2.9	39.8	83.9	76.5	–	–	–	–
Cl.NCc1ccc(OCc2cccc(F)c2)cc1	9.2	-2.1	> 30	–	5.2	–	–	-1.1	87.3	76.1	83.4	> 100	> 30	3.2	> 50
Cl.NCc1ccc(OCc2cccc(OC(F)(F)F)c2)cc1	-8.1	-3.5	> 30	0.8	12.1	4.3	46.6	-3.3	51.4	58.5	55.7	–	–	–	–
Cl.NCc1ccc(OCc2ccccc2OC(F)(F)F)cc1	5	19.5	> 30	0.4	15.6	1.6	40.2	-2.5	49	29.3	31.4	–	–	12.7	< 100
Cl.NCc1ccc(OCc2ccc(OC(F)(F)F)cc2)cc1	9.1	-6.5	> 30	1.7	14.7	-4.7	42.2	-9.4	34.4	60.1	10.6	> 100	–	5.3	–
Cl.NCc1ccc(OCc2ccccc2)cc1	11.8	1	> 30	-2.7	7.6	–	47.6	-6	55.7	63.6	49.1	–	> 30	12.4	–
Cl.NCc1ccc(OCc2ccccc2F)cc1	17.4	12.7	> 30	-8.5	6.7	-9	33	-0.2	82.4	61.3	34.4	–	> 30	7.4	–
Cl.NCc1ccc(OCc2ccc(Cl)cc2)cc1	17.1	13.7	> 30	13.6	0.3	3.5	52.1	7.6	40.6	64.7	53.8	> 100	> 30	–	–
Cl.NCc1ccc(OCc2ccc(F)cc2)cc1	2.2	7	> 30	6.4	-5.8	10.4	40.2	-1.9	46.5	59.9	71.3	> 100	–	–	> 100
